Legend:
[1] = Cmax in non-perfused Sprague-Dawley rat cerebrospinal fluid at 30 mg/kg, iv; format: ADME, organism-based; parameters: dose 30 mg/kg, route intravenous
Method in brief: (§1)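 Nonfasted adult rats received 30 mg/kg in aqueous 0.9% NaCl (pH 4.0) by slow tail-vein injection over 20–30 s. Groups were sampled at 5 min and 0.25, 0.5, 1, 2, 4 and 8 h, with 4–5 rats per time point, under terminal isoflurane. Blood was taken by heart puncture and CSF from the cisterna magna. Brains were homogenized either unperfused or after transcardial saline perfusion. Samples were assayed by LC-MS/MS, and pooled composite data were analyzed noncompartmentally.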

[2] = Terminal half life in non-perfused Sprague-Dawley rat brain at 30 mg/kg, iv; format: ADME, organism-based; parameters: dose 30 mg/kg, route intravenous; conditions: read-out: beta t1/2 (converted)
Method in brief: (§2)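 Nonfasted Sprague-Dawley rats given 30 mg/kg i.v. in 0.9% NaCl pH 4.0 by tail vein over 20–30 s. Terminal sampling under isoflurane at 5 min, 0.25, 0.5, 1, 2, 4 and 8 h (4–5 rats/time): plasma, CSF, and brain homogenate, with or without saline perfusion. LC-MS/MS. t1/2, Vss and ratios from noncompartmental analysis of pooled composite concentrations.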

[3] = Cmax in perfused Sprague-Dawley rat cerebrospinal fluid at 1000 mg/kg, po; format: ADME, organism-based; parameters: dose 1000 mg/kg, route oral
Method in brief: (§3)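 Oseltamivir phosphate was given by oral gavage at 1,000 mg/kg free base. Sampling was at 1, 2, 4, 6 and 8 h, with 4 rats per time point, under terminal isoflurane. Blood was taken by cardiac puncture and CSF from the cisterna magna. Brains were perfused transcardially with saline before homogenization. Samples were quantified by LC-MS/MS, with noncompartmental analysis of pooled composite data giving AUC0-8 h and concentration ratios.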

[4] = Permeability from […] of Spodoptera frugiperda Sf9 cells over expressing human BCRP1; format: ADME, cell-based
Method in brief: (§4)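 Membrane vesicles (20–50 µg) from insect cells expressing recombinant human BCRP1, MRP1 or MRP3 were prewarmed at 37°C. They were incubated for 60 s at 37°C with 14C-oseltamivir (3.8 µM) or OC (3.1 µM), with or without 5 mM ATP, in sucrose/KNO3/Mg(NO3)2/HEPES-Tris pH 7.4. The reaction was stopped with ice-cold buffer containing taurocholate, followed by rapid nitrocellulose filtration and scintillation counting. Determinations were in triplicate.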

[5] = Terminal half life in perfused Sprague-Dawley rat cerebrospinal fluid at 30 mg/kg, iv; format: ADME, organism-based; parameters: dose 30 mg/kg, route intravenous; conditions: read-out: beta t1/2 (converted); method in brief: as §2
Brain [6] = assay: AUC (0 to 8 hrs) after iv dose in perfused Sprague-Dawley rat brain at 30 mg/kg; conditions: in vivo
Plasma [7] = assay: AUC (0 to 8 hrs) after po dose in perfused Sprague-Dawley rat plasma at 1000 mg/kg; conditions: in vivo
Cerebrospinal fluid [8] = assay: AUC (0 to 8 hrs) after iv dose in perfused Sprague-Dawley rat cerebrospinal fluid at 30 mg/kg; conditions: in vivo
[9] = Cmax in perfused Sprague-Dawley rat plasma at 1000 mg/kg, po; format: ADME, organism-based; parameters: dose 1000 mg/kg, route oral; method in brief: as §3
Brain [10] = assay: AUC (0 to 8 hrs) after iv dose in non-perfused Sprague-Dawley rat brain at 30 mg/kg; conditions: in vivo
[11] = Terminal half life in perfused Sprague-Dawley rat plasma at 30 mg/kg, iv; format: ADME, organism-based; parameters: dose 30 mg/kg, route intravenous; conditions: read-out: beta t1/2 (converted); method in brief: as §2
Cerebrospinal fluid [12] = assay: AUC (0 to 8 hrs) after iv dose in non-perfused Sprague-Dawley rat cerebrospinal fluid at 30 mg/kg; conditions: in vivo
[13] = Cmax in perfused Sprague-Dawley rat plasma at 30 mg/kg, iv; format: ADME, organism-based; parameters: dose 30 mg/kg, route intravenous; method in brief: as §1
[14] = AUC (0 to 8 hrs) ratio in cerebrospinal fluid to plasma in perfused Sprague-Dawley rat at 1000 mg/kg, po; format: ADME, organism-based; parameters: dose 1000 mg/kg, route oral; conditions: cerebrospinal fluid and plasma, read-out: Ratio AUC; method in brief: as §3
[15] = Cmax in perfused Sprague-Dawley rat cerebrospinal fluid at 30 mg/kg, iv; format: ADME, organism-based; parameters: dose 30 mg/kg, route intravenous; method in brief: as §1
[16] = Terminal half life in non-perfused Sprague-Dawley rat plasma at 30 mg/kg, iv; format: ADME, organism-based; parameters: dose 30 mg/kg, route intravenous; conditions: read-out: beta t1/2 (converted); method in brief: as §2
Cerebrospinal fluid [17] = assay: AUC (0 to 8 hrs) after po dose in perfused Sprague-Dawley rat cerebrospinal fluid at 1000 mg/kg; conditions: in vivo
[18] = AUC ratio in brain to plasma in perfused Sprague-Dawley rat at 30 mg/kg, iv; format: ADME, organism-based; parameters: dose 30 mg/kg, route intravenous; conditions: brain and plasma, read-out: Ratio AUC; method in brief: as §1
[19] = AUC (0 to 8 hrs) ratio in cerebrospinal fluid to brain in perfused Sprague-Dawley rat at 1000 mg/kg, po; format: ADME, organism-based; parameters: dose 1000 mg/kg, route oral; conditions: in vivo; method in brief: as §3
[20] = Cmax in perfused Sprague-Dawley rat brain at 30 mg/kg, iv; format: ADME, organism-based; parameters: dose 30 mg/kg, route intravenous; method in brief: as §1
[21] = Cmax in perfused Sprague-Dawley rat brain at 1000 mg/kg, po; format: ADME, organism-based; parameters: dose 1000 mg/kg, route oral; method in brief: as §3
[22] = Cmax in non-perfused Sprague-Dawley rat plasma at 30 mg/kg, iv; format: ADME, organism-based; parameters: dose 30 mg/kg, route intravenous; method in brief: as §1
[23] = […] of Spodoptera frugiperda Sf9 cells over expressing human MRP1; format: ADME, cell-based; method in brief: as §4
Plasma [24] = assay: AUC (0 to 8 hrs) after iv dose in perfused Sprague-Dawley rat plasma at 30 mg/kg; conditions: in vivo
[25] = Permeability from […] of Spodoptera frugiperda Sf9 cells over expressing human MRP3; format: ADME, cell-based; method in brief: as §4
Brain [26] = assay: Ratio of AUC (0 to infinity) after iv dose to AUC (0 to 8 hrs) after po dose in perfused Sprague-Dawley rat brain at 1000 mg/kg; format: ADME, organism-based; parameters: dose 1000 mg/kg, route oral; conditions: in vivo
Method in brief: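 Sprague-Dawley rats, nonfasted. i.v.: 30 mg/kg in 0.9% NaCl pH 4.0, slow tail-vein injection, sampled at 5 min and 0.25–8 h. Oral gavage: 1,000 mg/kg free base, sampled 1–8 h. Four or five rats per time point, with cardiac blood and cisterna magna CSF. Brains taken with or without saline transcardial perfusion (oral study perfused). LC-MS/MS. AUC by noncompartmental analysis of pooled composite data.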

[27] = AUC (0 to 8 hrs) ratio in brain to plasma in perfused Sprague-Dawley rat at 1000 mg/kg, po; format: ADME, organism-based; parameters: dose 1000 mg/kg, route oral; conditions: brain and plasma, read-out: Ratio AUC; method in brief: as §3
[28] = Cmax in non-perfused Sprague-Dawley rat brain at 30 mg/kg, iv; format: ADME, organism-based; parameters: dose 30 mg/kg, route intravenous; method in brief: as §1
[29] = Terminal half life in perfused Sprague-Dawley rat brain at 30 mg/kg, iv; format: ADME, organism-based; parameters: dose 30 mg/kg, route intravenous; conditions: read-out: beta t1/2 (converted); method in brief: as §2
[30] = Terminal half life in non-perfused Sprague-Dawley rat cerebrospinal fluid at 30 mg/kg, iv; format: ADME, organism-based; parameters: dose 30 mg/kg, route intravenous; conditions: read-out: beta t1/2 (converted); method in brief: as §2
[31] = Prodrug conversion in human brain S9 fractions assessed as oseltamivir carboxylate generation rate assessed per mg of protein per min; format: ADME
Method in brief: (§5)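 S9 from brain or liver (rat S9 made by homogenizing tissue in ~4 ml Tris-sucrose buffer per g, supernatant after 9,000 × g at 10°C; pooled human brain and liver S9 also used), protein by bicinchoninic acid assay. Oseltamivir: triplicate, 10 μM 14C-oseltamivir final, 1.0 mg S9 protein, 100 mM Tris-HCl pH 7.4, 30 min at 37°C, quenched with TCA-acetonitrile.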

[32] = Prodrug conversion in 7 days old male rat brain S9 fractions assessed as oseltamivir carboxylate generation rate assessed per mg of protein per min; format: ADME, tissue-based; method in brief: as §5

| Cmax [1] [ng/mL] | half-life [2] [min] | Cmax [3] [ng/mL] | permeability [4] | half-life [5] [min] | AUC (Brain [6]) | AUC (Plasma [7]) | AUC (Cerebrospinal fluid [8]) | Cmax [9] [ng/mL] | AUC (Brain [10]) | half-life [11] [min] | AUC (Cerebrospinal fluid [12]) | Cmax [13] [ng/mL] | Kp [14] | Cmax [15] [ng/mL] | half-life [16] [min] | AUC (Cerebrospinal fluid [17]) | Ratio AUC [19] | Cmax [20] [ng/g] | Cmax [21] [ng/g] | also measured | SMILES |
| --- | --- | --- | --- | --- | --- | --- | --- | --- | --- | --- | --- | --- | --- | --- | --- | --- | --- | --- | --- | --- | --- |
| 227 | 22.7 | 363 | impermeable | 22.9 | 305 | 286000 | 137 | 49700 | 687 | 101 | 128 | 86300 | 0.007 | 249 | 98.4 | 1940 | 0.64 | 605 | 641 | Kp [18]: < 0.004; Cmax [22]: 72300 ng/mL; permeability [23]: impermeable; AUC (Plasma [24]): 33800; permeability [25]: impermeable; Ratio AUC (Brain [26]): 3450; Kp [27]: 0.01; Cmax [28]: 1710 ng/g; half-life [29]: 28.7 min; half-life [30]: 20.5 min | CCC(CC)O[C@@H]1C=C(C(=O)O)C[C@H](N)[C@H]1NC(C)=O [OSELTAMIVIR CARBOXYLATE] |
| 897 | 147 | 1120 | impermeable | 48.7 | 1160 | 107000 | 472 | 16300 | 1310 | 95.4 | 450 | 12500 | 0.07 | 921 | 81 | 7470 | 0.55 | 491 | 2310 | Activity [31]: 0.39 pmol/s; Activity ([31]; BLD = below limit of detection): BLD; Activity [32]: < 0.2 pmol/s; Cmax [22]: 12000 ng/mL; permeability [23]: impermeable; AUC (Plasma [24]): 5330; permeability [25]: impermeable; AUC (Brain [26]): 13600 ng·h/g; Kp [27]: 0.12; Cmax [28]: 712 ng/g; half-life [29]: 90.6 min; half-life [30]: 48.8 min | CCOC(=O)C1=C[C@@H](OC(CC)CC)[C@H](NC(C)=O)[C@@H](N)C1 [OSELTAMIVIR] |

Source: ChEMBL document CHEMBL1687750, “Nonclinical pharmacokinetics of oseltamivir and oseltamivir carboxylate in the central nervous system” (Antimicrob Agents Chemother, 2009)
